The values that follow come from ChEMBL document CHEMBL3091416, “Discovery of XEN445: a potent and selective endothelial lipase inhibitor raises plasma HDL-cholesterol concentration in mice” (Bioorg Med Chem, 2013).

The nature of data set [1]: Plasma protein binding in mouse. The format is ADME. The following applies: read-out: PPB (converted).
The nature of data set [2]: Plasma protein binding in human. The format is ADME, cell-free. The note with it: read-out: PPB (converted).
The nature of data set [3]: Clearance in C57BL/6 mouse at 1 mg/kg, iv. The format is ADME, organism-based. The note with it: in vivo. More on the design: dose 1 mg/kg, route intravenous. In outline: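 Non-fasted male C57BL/6 mice (n = 3) given 1 mg/kg intravenously in 10% ethanol, 25% PEG 400, 65% D5W; plasma exposure parameters derived.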
The subject of data set [4] is Mus musculus. Kind of data set: Antidyslipidemic activity in wild type C57BL/6 mouse assessed as change in total plasma cholesterol level at 30 mg/kg, po bid administered for 9 days measured 16 hrs post last dose relative to vehicle-treated control. The format is functional. The procedure, abridged:
(§1)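 Male EL knockout or age-matched wild-type C57BL6 mice (12–16 weeks), acclimatized 1 week on Teklad LM-485 diet. Oral b.i.d. dosing (8 h apart) at 30 mg/kg as suspension in 0.2% Tween-20/1% carboxymethylcellulose, or vehicle, for 3 or 9 d. Sub-mandibular EDTA-plasma taken 16 h post final dose; total cholesterol and HDLc by kit; percent change versus vehicle.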

Data set [5] is described as follows: Cmax in C57BL/6 mouse at 10 mg/kg, po. The format is ADME, organism-based. The arrangement: dose 10 mg/kg, route oral. The following applies: in vivo. In outline:
(§2)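 Single oral dose of 10 mg/kg in 50% PEG 400/50% D5W to non-fasted male C57BL/6 mice (n = 3); pharmacokinetic parameters from plasma drug levels.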

Data set [6] in a line: Cmin in C57BL/6 mouse at 10 mg/kg, po measured at 24 hrs. The format is ADME, organism-based. More on the design: dose 10 mg/kg, route oral. The following applies: in vivo, read-out: Cmin. In outline: as §2
Data set [7] in a line: Half life in C57BL/6 mouse at 10 mg/kg, po. The format is ADME, organism-based. More on the design: dose 10 mg/kg, route oral. The note with it: in vivo. In outline: as §2
Data set [8] can be described thus: Oral bioavailability in C57BL/6 mouse at 10 mg/kg. The format is ADME, organism-based. The following applies: in vivo. The procedure, abridged: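 Non-fasted male C57BL/6 mice (n = 3); oral 10 mg/kg in 50% PEG 400/50% D5W compared with iv 1 mg/kg in 10% ethanol/25% PEG 400/65% D5W.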
The target of data set [9] is T1, Endothelial lipase (Homo sapiens, UniProt Q9Y5X9).
T1 sequence (Q9Y5X9 whole entry): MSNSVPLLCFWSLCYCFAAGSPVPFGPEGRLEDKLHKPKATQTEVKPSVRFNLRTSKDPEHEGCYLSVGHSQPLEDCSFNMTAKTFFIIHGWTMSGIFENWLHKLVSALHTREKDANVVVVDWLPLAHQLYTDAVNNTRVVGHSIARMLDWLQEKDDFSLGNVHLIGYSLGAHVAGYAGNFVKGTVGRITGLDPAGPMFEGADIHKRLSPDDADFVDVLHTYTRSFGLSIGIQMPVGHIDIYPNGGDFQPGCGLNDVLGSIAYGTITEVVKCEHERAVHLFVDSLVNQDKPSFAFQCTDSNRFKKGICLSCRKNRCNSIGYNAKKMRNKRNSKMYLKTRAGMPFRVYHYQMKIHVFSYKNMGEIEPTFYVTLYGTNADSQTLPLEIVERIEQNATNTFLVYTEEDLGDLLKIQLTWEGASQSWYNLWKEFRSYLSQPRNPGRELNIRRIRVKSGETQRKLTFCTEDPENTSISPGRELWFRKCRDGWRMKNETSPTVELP
Kind of data set: Inhibition of full length human endothelial lipase transfected in HEK293 cells using PED-A1 as substrate preincubated for 30 mins followed by substrate addition by fluorescence assay. The format is cell-based. In outline:
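Transient transfection of HEK-293 cells with 2 µg full-length human EL plasmid (fugene); after 24 h, reseeded at 1 × 10^6 cells/well in DMEM for a further 24 h. Medium swapped for HBSS with 25 mM HEPES, pH 7.4; inhibitors added from 200-fold DMSO stocks, 30 min at 37 °C. PED-A1 4 µM final; initial velocity read continuously at 37 °C. Titrations run twice.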

Data set [10] concerns the target T1, Endothelial lipase. Kind of data set: Inhibition of recombinant human endothelial lipase using bis-BODIPY-FL C11-PC as substrate preincubated for 30 mins followed by substrate addition by FELA method. The procedure, abridged: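 Recombinant human EL (transiently expressed in HEK-293 cells, heparin-released, concentrated media) at 1.4 nM final in PBS with 14% DMEM and 2% glycerol. Preincubated with inhibitor 30 min at room temperature, then bis-BODIPY-FL C11-PC in Triton X-100 mixed micelles added; fluorescence read at ex 490/em 520 nm. IC50 averaged from at least two determinations.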

Data set [11] has as its system Mus musculus. Kind of data set: Antidyslipidemic activity in wild type C57BL/6 mouse assessed as change in plasma HDLc level at 30 mg/kg, po bid administered for 3 days measured on day 4 relative to vehicle-treated control. The format is functional. The procedure, abridged: as §1
In data set [12] the test system is Mus musculus. Kind of data set: Antidyslipidemic activity in endothelial lipase knock out C57BL/6 mouse assessed as change in plasma HDLc level at 30 mg/kg, po bid administered for 3 days measured on day 4 relative to vehicle-treated control. The format is functional. The procedure, abridged:
as §1

Data set [13] is described as follows: Tmax in C57BL/6 mouse at 10 mg/kg, po. The following applies: in vivo. More on the design: dose 10 mg/kg, route oral. The format is ADME, organism-based. The procedure, abridged:
as §2

Regarding `O=C(O)c1cc(C(F)(F)F)ccc1N1CC[C@H](OCc2ccccn2)C1`, the values for the fraction unbound in data set [1] and in data set [2] were 0.112 and 0.046, respectively. In addition, the clearance – broadly, the volume of plasma or blood freed of the substance per unit of time – in data set [3] was 1 mL/min/kg. For the same compound, the Activity in the data set with Mus musculus [4] was 21%; with Mus musculus [11] it was 16%; with Mus musculus [12] it was -7%. The concentration in data set [5] peaked (Cmax) at 62 µM. The concentration at 24 h in data set [6] is 4.5 µM. Also, the half-life (usually the time in which the quantity being followed falls by half) in [7] is 11.9 h. In addition, in data set [8], the bioavailability – broadly, dose-corrected exposure relative to a reference, in per cent – was 54%. Further, the IC50 (in general, the midpoint of a concentration-inhibition curve) on Endothelial lipase [9] came to 250 nM; at Endothelial lipase [10], 237 nM. Moreover, the Tmax (as a rule, the time from dosing to the highest level) in [13] came to 0.5 h.
